We go through 15 molecules from PubChem BioAssay.

Experiment [1] addresses Pantothenate synthetase (Mycobacterium tuberculosis (strain ATCC 25618 / H37Rv)) (UniProt P9WIL5). The experiment in a line: Recombinant Mtb pantothenate synthetase (PanC) inhibitors, coupled enzyme, confirmatory (AID 375).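 Note: 0% = full reaction with vehicle and 100% = no enzyme background.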 The settings on record: coupled enzyme assay; at 10 µM, stronger effect = higher value.
A short description of experiment [2]: reducers of endogenous Her2 protein level, primary screen, SKBR3 breast tumor cells, AlphaScreen, ATP viability (AID 461;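 active = Her2 level under about 52% in both replicate screens, with viability over 70% of control, limit read from the data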;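 for Her2 level: lower value means less Her2 protein in the cells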;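 for viability: percent of carrier control wells set as 100% viability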). The settings on record: 18-24 h, measured here: SKBR3 viability, ATP luminescence, at 10 µM.
The target in experiment [3] is Receptor tyrosine-protein kinase erbB-2 (Homo sapiens) (UniProt P04626). The description is as above. The settings on record: 18-24 h, at 10 µM, stronger effect = lower value.
Experiment [4] can be described thus: SK-BR-3 cell growth inhibitors, pilot screen, 24 h, human (AID 572;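 active = viability at or below 10% of carrier control in both of two separate runs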;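 note: compound exposure lasted between 18 and 24 h rather than exactly 24 h; 100% = carrier-treated control wells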). The settings on record: SK-BR-3 viability, CellTiter-Glo luminescence, at 10 µM, stronger effect = lower value.
Experiment [5] can be described thus: HUVEC growth inhibition – cell-based, human, primary screen (AID 575;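 active = viability at or below 30% in both replicate assays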;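 note: 100% = median of untreated cell wells with 0.1% DMSO on each plate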). The settings on record: HUVEC proliferation, CellTiter-Glo luminescence, 72 h; at 10 µM; stronger effect = lower value. The method, boiled down: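 System: primary human umbilical vein endothelial cells; Quantity: 1250 endothelial cells in each well; Buffer or medium: supplemented EBM, 2% fetal bovine serum; Doses: one dose, 10 µM final, 0.1% DMSO; Incubation: 72 h compound incubation; Technique: ATP-based CellTiter-Glo luminescent read; Evaluation: percent of median DMSO-control luminescence; Controls: vehicle and MePR control wells.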

The nature of experiment [6]: growth inhibitors of H69AR lung tumor, primary screen, human, duplicate replicates (AID 580;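 active = viability at or under a set limit in both replicates, limit being median viability minus 3 SD, cut at about 48% in these data, passing the limit was not always enough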;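 note: 100% = mean luminescence of untreated wells and 0% = no signal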). The settings on record: H69AR lung tumor cells viability, ATP luminescence, 72 h; at 10 µM; stronger effect = lower value.
The nature of experiment [7]: reversal of MRP1-mediated doxorubicin resistance, pilot screen, H69AR cells, doxorubicin co-treatment (AID 601;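 active = viability loss from added drug above about 55%, and viability with drug at most 40%, in both replicates, limit read from the data, passing the limit was not always enough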). The settings on record: CellTiter-Glo, 72 h, at 10 µM; for differential viability (reversal): stronger effect = higher value.
A short description of experiment [8]: 384-well plate pilot, post-Golgi transport modulator project, inhibition of yeast transport mutant growth (AID 636; in the data active = inhibition above about 31%). The settings on record: absorbance 615 nm, about 18 h, stronger effect = higher value.
Experiment [9] is described as follows: growth suppression of yeast trafficking mutant, preliminary HTS, modulators of trafficking downstream of Golgi apparatus project, 1536-format plate, OD 615 nm (AID 637; in the data active = inhibition above about 30%). The settings on record: yeast transport mutant growth, absorbance 615 nm, 18 h; stronger effect = higher value.
The mark [10] stands for this setting: H69AR cells + 2 uM doxorubicin, measured here: viability with 2 uM doxorubicin, stronger effect = lower value.
Setting [11] is: H69AR cells, compound alone cytotoxicity.

Calls of active or inactive are those of the source. Unless noted, the rule behind the calls is not given here.

Chain of Pantothenate synthetase (Mycobacterium tuberculosis (strain ATCC 25618 / H37Rv)) (P9WIL5 whole entry, looked up): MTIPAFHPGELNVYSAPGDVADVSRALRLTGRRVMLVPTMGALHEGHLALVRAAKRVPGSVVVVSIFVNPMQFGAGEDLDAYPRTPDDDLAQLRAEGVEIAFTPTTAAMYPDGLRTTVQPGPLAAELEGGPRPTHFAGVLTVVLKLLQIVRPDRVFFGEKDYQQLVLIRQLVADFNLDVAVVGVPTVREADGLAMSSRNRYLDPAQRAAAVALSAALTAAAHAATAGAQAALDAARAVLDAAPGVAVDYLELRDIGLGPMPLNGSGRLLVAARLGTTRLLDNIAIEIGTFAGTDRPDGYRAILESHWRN
Chain of Receptor tyrosine-protein kinase erbB-2 (Homo sapiens) (P04626 whole entry, looked up): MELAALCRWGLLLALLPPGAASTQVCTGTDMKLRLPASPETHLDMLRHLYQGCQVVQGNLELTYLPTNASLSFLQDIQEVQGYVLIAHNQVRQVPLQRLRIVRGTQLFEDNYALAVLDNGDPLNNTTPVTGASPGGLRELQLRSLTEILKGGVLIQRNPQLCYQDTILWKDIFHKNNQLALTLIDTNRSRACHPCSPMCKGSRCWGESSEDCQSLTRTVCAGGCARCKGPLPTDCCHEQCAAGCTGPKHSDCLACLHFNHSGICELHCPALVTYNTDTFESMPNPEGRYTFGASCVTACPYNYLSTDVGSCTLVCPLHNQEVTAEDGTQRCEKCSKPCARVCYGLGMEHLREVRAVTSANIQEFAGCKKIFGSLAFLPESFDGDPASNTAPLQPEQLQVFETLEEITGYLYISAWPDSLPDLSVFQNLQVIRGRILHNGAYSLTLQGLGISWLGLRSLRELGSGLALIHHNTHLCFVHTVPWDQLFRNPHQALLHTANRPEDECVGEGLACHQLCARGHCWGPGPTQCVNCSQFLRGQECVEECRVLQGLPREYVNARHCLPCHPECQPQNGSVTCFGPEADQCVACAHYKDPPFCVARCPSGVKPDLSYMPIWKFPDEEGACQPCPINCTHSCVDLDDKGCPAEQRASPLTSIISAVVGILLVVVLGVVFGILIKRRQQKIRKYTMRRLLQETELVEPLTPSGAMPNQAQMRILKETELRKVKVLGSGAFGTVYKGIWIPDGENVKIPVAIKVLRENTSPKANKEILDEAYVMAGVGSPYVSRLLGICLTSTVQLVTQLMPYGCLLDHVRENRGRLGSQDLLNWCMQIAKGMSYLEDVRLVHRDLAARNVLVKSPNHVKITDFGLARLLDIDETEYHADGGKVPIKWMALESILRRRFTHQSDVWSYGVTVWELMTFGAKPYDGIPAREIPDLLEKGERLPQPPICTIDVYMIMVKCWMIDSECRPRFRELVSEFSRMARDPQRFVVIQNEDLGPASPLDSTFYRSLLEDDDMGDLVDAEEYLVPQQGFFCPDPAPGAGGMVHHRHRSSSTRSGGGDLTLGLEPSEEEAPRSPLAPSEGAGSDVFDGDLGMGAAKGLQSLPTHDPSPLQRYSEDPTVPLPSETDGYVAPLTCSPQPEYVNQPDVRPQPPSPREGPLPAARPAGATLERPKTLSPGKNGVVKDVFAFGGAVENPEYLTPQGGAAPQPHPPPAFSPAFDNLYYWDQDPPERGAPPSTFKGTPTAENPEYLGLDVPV

As to `Cn1c(=O)cc(OCC(=O)N2CCN(C3CCCCC3)CC2)c2ccccc21`, the results for the inhibition in [1], in experiment [8] and in experiment [9] were 0% (inactive), -1.47% (inactive) and -1.15% (inactive), respectively. Also, the viability in [2] is 87%; in experiment [4] it was 87% (inactive); in [5] it was 82% (inactive); in experiment [6], 85.2% (inactive); in experiment [7] (setting [10]) it was 82.1%; in experiment [7] (setting [11]), 85.2%. The Her2 level in experiment [3] was 88% (inactive). In addition, the differential viability (reversal) in experiment [7] (H69AR cells + 2 uM doxorubicin) was 3.09% (inactive).

Take `CC(=O)C1C(=O)NC23CCCCC2C1c1ccccc1O3` (stereo not given): the inhibition in experiment [1] is 0% (inactive); in experiment [8], -3.87% (inactive); in experiment [9] it was -0.16% (inactive). Also, the viability in [2] is 88%; in experiment [4] it was 88% (inactive); in [5] it was 109% (inactive); in experiment [6], 99.3% (inactive); in [7] (setting [10]) it was 95%; in experiment [7] (setting [11]) it was 99.3%. Besides, the Her2 level in experiment [3] was 91.5% (inactive). In addition, in experiment [7] (H69AR cells + 2 uM doxorubicin), the differential viability (reversal) was 4.31% (inactive).

As for `OCC12COC3c4ccccc4C(OC1)N32` (stereo not given), the inhibition in experiment [1] is 0% (inactive); in [8], -5.47% (inactive); in [9], -5.81% (inactive). The viability was 110% in experiment [2]; 110% (inactive) in experiment [4]; 94% (inactive) in experiment [5]; 97.3% (inactive) in experiment [6]; 92.7% in [7] (setting [10]); 97.3% in [7] (setting [11]). Moreover, the Her2 level in experiment [3] was 118% (inactive). Also, in experiment [7] (H69AR cells + 2 uM doxorubicin), the differential viability (reversal) was 4.61% (inactive).

On to `COc1ccc(CN2CCN(c3ccccc3F)CC2)c(OC)c1`, for which the inhibition in experiment [1] was 1% (inactive); in experiment [8] it was -4.46% (inactive); in experiment [9], -0.98% (inactive). For the same molecule, the viability is 92% in experiment [2]; 92% (inactive) in [4]; 91.1% (inactive) in [5]; 128% (inactive) in [6]; 85.4% in experiment [7] (setting [10]); 128% in experiment [7] (setting [11]). The Her2 level in experiment [3] is 88% (inactive). Moreover, the differential viability (reversal) in experiment [7] (H69AR cells + 2 uM doxorubicin) was 42.5% (inactive).

`CCN1CCN(C(=O)COc2cc(=O)n(CC)c3ccccc23)CC1`: the inhibition in experiment [1] was 0% (inactive); in experiment [8] it was 0.38% (inactive); in [9] it was 0.67% (inactive). The viability in experiment [2] was 80.5%; in experiment [4], 80.5% (inactive); in experiment [5], 89.2% (inactive); in [6] it was 90.3% (inactive); in experiment [7] (setting [10]), 67.6%; in [7] (setting [11]), 90.3%. For the same molecule, the Her2 level in experiment [3] was 104% (inactive). Further, the differential viability (reversal) in experiment [7] (H69AR cells + 2 uM doxorubicin) was 22.7% (inactive).

Consider `Cc1ccc(C)c(NC2=NCCCS2)c1`, for which the figures for the inhibition in experiment [1], in experiment [8] and in experiment [9] were 0% (inactive), -8.08% (inactive) and -1.59% (inactive), respectively. The viability in experiment [2] is 108%; in [4], 108% (inactive); in [5], 91.9% (inactive); in experiment [6], 104% (inactive); in experiment [7] (setting [10]), 92.9%; in experiment [7] (setting [11]), 104%. For the same molecule, in [3], the Her2 level was 89.5% (inactive). In [7] (H69AR cells + 2 uM doxorubicin), the differential viability (reversal) was 11.3% (inactive).

Turning to `CC1=C(C(=O)N2CCC3(CC2)OCCO3)C2(CCC(C)CC2)OC1=O` (stereo not given), the inhibition in experiment [1] is 0% (inactive); in experiment [8], -0.77% (inactive); in experiment [9] it was 0.17% (inactive). The viability in [2] was 92.5%; in [4] it was 92.5% (inactive); in experiment [5], 101% (inactive); in [6] it was 98.4% (inactive); in experiment [7] (setting [10]), 103%; in [7] (setting [11]), 98.4%. Moreover, the Her2 level in experiment [3] is 102% (inactive). For the same molecule, the differential viability (reversal) in experiment [7] (H69AR cells + 2 uM doxorubicin) is -4.92% (inactive).

As to `CC1(C)C(c2ccccc2)=NC(c2cccnc2)N1O` (stereo not given), the inhibition in experiment [1] was 0% (inactive); in experiment [8], -6.76% (inactive); in experiment [9], 5.74% (inactive). The viability in [2] was 106%; in experiment [4], 106% (inactive); in experiment [5], 106% (inactive); in experiment [6] it was 95.3% (inactive); in experiment [7] (setting [10]) it was 99.7%; in experiment [7] (setting [11]), 95.3%. Also, the Her2 level in [3] was 96% (inactive). For the same molecule, the differential viability (reversal) in experiment [7] (H69AR cells + 2 uM doxorubicin) was -4.39% (inactive).

In the case of `CN1CCC(N(C)c2ncnc3ccc(Br)cc23)CC1`, the inhibition was 0% (inactive) in experiment [1], -6.1% (inactive) in [8] and 0.79% (inactive) in experiment [9]. Further, the viability is 100% in experiment [2]; 100% (inactive) in experiment [4]; 78.5% (inactive) in experiment [5]; 87.9% (inactive) in experiment [6]; 114% in [7] (setting [10]); 87.9% in [7] (setting [11]). In [3], the Her2 level was 99.5% (inactive). For the same molecule, in experiment [7] (H69AR cells + 2 uM doxorubicin), the differential viability (reversal) is -25.8% (inactive).

On to `CN1CCC(OC(=O)C2c3ccccc3Oc3ccccc32)CC1`, for which the inhibition in [1] is 2% (inactive); in [8], -0.39% (inactive); in experiment [9], -5.16% (inactive). The viability is 96.5% in experiment [2]; 96.5% (inactive) in experiment [4]; 64.3% (inactive) in experiment [5]; 86.4% (inactive) in experiment [6]; 85.5% in experiment [7] (setting [10]); 86.4% in experiment [7] (setting [11]). For the same molecule, in [3], the Her2 level is 96% (inactive). In addition, the differential viability (reversal) in [7] (H69AR cells + 2 uM doxorubicin) was 0.945% (inactive).

`O=C1OCCC1NC1=NCCC1` (stereo not given): the inhibition was 0% (inactive) in experiment [1], -0.78% (inactive) in experiment [8] and -5.41% (inactive) in experiment [9]. Also, the viability in [2] was 92%; in experiment [4] it was 92% (inactive); in [5] it was 111% (inactive); in [6] it was 100% (inactive); in experiment [7] (setting [10]) it was 87.1%; in experiment [7] (setting [11]), 100%. In [3], the Her2 level is 91% (inactive). In experiment [7] (H69AR cells + 2 uM doxorubicin), the differential viability (reversal) is 13.1% (inactive).

Take `Cc1cc(NC(=O)COC(=O)c2c(C)nn(Cc3ccccc3)c2Cl)no1`: the inhibition in experiment [1] is 0% (inactive); in [8], -4.27% (inactive); in experiment [9], -8.03% (inactive). Also, the viability was 96% in experiment [2]; 96% (inactive) in experiment [4]; 79.2% (inactive) in experiment [5]; 105% (inactive) in [6]; 86% in experiment [7] (setting [10]); 105% in experiment [7] (setting [11]). Besides, the Her2 level in experiment [3] is 102% (inactive). For the same molecule, the differential viability (reversal) in [7] (H69AR cells + 2 uM doxorubicin) is 19% (inactive).

In the case of `O=C(O)C1(c2ccc(Cl)cc2)CCC1`, the inhibition is 0% (inactive) in [1], -6.13% (inactive) in [8] and -3.02% (inactive) in experiment [9]. Besides, the viability in experiment [2] was 109%; in [4], 109% (inactive); in experiment [5] it was 97.2% (inactive); in experiment [6], 91.7% (inactive); in experiment [7] (setting [10]), 93.6%; in experiment [7] (setting [11]) it was 91.7%. Also, in experiment [3], the Her2 level was 91.5% (inactive). The differential viability (reversal) in [7] (H69AR cells + 2 uM doxorubicin) is -1.85% (inactive).

Regarding `Cc1ccc(C2SCC(=O)Nc3c2c(=O)[nH]n3C2CCOC(C)(C)C2)cc1` (stereo not given), the inhibition in experiment [1] was 0% (inactive); in experiment [8] it was -5.66% (inactive); in experiment [9], 5.83% (inactive). Further, the viability in [2] is 100%; in experiment [4], 100% (inactive); in experiment [5], 90.9% (inactive); in experiment [6], 98.2% (inactive); in experiment [7] (setting [10]), 87%; in [7] (setting [11]) it was 98.2%. In addition, the Her2 level in experiment [3] is 92% (inactive). Further, the differential viability (reversal) in experiment [7] (H69AR cells + 2 uM doxorubicin) is 11.2% (inactive).

Take `CCCCn1c(O)c(C(C)=Nc2cccc(C(=O)O)c2)c(=O)[nH]c1=O`: the inhibition was 0% (inactive) in experiment [1], -2.11% (inactive) in [8] and 9.02% (inactive) in experiment [9]. Besides, the viability is 108% in [2]; 108% (inactive) in experiment [4]; 89.4% (inactive) in experiment [5]; 105% (inactive) in [6]; 100% in [7] (setting [10]); 105% in [7] (setting [11]). Besides, in experiment [3], the Her2 level is 106% (inactive). Also, the differential viability (reversal) in experiment [7] (H69AR cells + 2 uM doxorubicin) was 4.39% (inactive).
